Bioassay records: PubChem, Johns Hopkins Ion Channel Center
In the library only some 3.5% were active in any assay of this set; here they are far more common.
RGS4 act = RGS4 potentiation or activation | HEK293 M3R/inducible RGS4, carbachol calcium flux Fluo4; stronger effect = lower value | B-score at 10 µM | hit rate 0.92% among 310,000;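 active means B-score of the integrated calcium signal more than 4 SD below the library mean, with starting fluorescence not abnormally high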;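 further: negative B-score means reduced calcium response which marks RGS4 activation or potentiation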
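Material: Inducible-RGS4 HEK293 cells carrying M3 receptor; also added: carbachol at ECmax as muscarinic agonist stimulus; incubation: compound preincubation 20 min at room temperature before agonist; signal: Fluo4-AM (2 µM) calcium-flux fluorescence, kinetic read; measure: integrated calcium ratio converted to B score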
MrgX1 ag = activates human MrgX1 receptor signaling. MrgX1-HEK293 cells, Fluo-4 calcium fluorescence, agonist mode; stronger effect = higher value. B-score at 10 µM. AID 588627. hit rate 0.44% among 310,000. Q96LB2;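 active means calcium response B-score plate-corrected fluorescence ratio at least 3 library SD, with starting fluorescence B-score inside 5 SD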
Target sequence (Q96LB2 whole entry, looked up): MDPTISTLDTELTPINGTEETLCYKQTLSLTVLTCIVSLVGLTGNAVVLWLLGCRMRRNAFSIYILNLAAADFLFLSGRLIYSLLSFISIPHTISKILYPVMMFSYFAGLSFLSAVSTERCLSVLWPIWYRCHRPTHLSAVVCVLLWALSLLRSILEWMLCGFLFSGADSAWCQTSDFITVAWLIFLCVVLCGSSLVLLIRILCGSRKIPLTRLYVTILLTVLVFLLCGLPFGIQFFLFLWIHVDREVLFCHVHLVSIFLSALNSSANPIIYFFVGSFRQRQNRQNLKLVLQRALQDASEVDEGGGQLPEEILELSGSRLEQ
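System: HEK293 cells stably expressing human MrgX1 receptor; Dosing: test compound in the initial addition of three; Schedule: overnight plating, then 30 min 37 °C plus 30 min room-temperature dye loading; Detection: kinetic calcium dye fluorescence, Fluo-4 NW; Controls: per-plate positive and negative controls for Z′ factor.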
RGS4 inh = inhibitors of human RGS4; P49798; HEK293 M3R/RGS4 inducible, Fluo-4 calcium flux; stronger effect = higher value; triggered by carbachol at its EC20; B-score at 10 µM; hit rate 0.45% among 310,000; AID 463165;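 active means B-score, a plate-corrected calcium signal, over three deviations above library mean, with baseline fluorescence within five deviations of library mean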;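 further: RGS4 expression induced by doxycycline in cells with stable M3 receptor; B-score is computed from the integrated fluorescence ratio over baseline after carbachol; higher B-score means a larger calcium signal and so more RGS4 inhibition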
Target sequence (P49798 whole entry, looked up): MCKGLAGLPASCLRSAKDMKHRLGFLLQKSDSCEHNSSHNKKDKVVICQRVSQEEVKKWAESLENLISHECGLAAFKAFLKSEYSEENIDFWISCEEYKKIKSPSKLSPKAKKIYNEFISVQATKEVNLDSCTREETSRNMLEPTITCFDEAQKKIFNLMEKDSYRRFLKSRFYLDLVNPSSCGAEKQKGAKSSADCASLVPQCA
MrgX1 allo act = human MrgX1 positive allosteric modulation, primary screen; MrgX1-HEK293, Fluo-4 calcium flux, FDSS; stronger effect = higher value; Q96LB2; hit rate 0.63% among 310,000; B-score at 10 µM;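 active means plate-corrected calcium response at least 3 library SD above typical, normal starting fluorescence, not activating the receptor alone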;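 further: compound read alongside a low EC10 to EC30 dose of BAM8-22 agonist; peak minus trough fluorescence over baseline measured at the second addition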
MrgX1 antag = antagonists of human MrgX1 receptor; AID 588676; MRGX1-HEK293 calcium flux, Fluo-4, BAM8-22 antagonism; stronger effect = lower value; B-score at 10 µM; hit rate 1.3% among 310,000;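 active means calcium-response B-score plate-corrected more than 3 library SD below zero, starting fluorescence within 5 deviations, no agonist response on first addition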;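 further: peak minus trough fluorescence over baseline after final BAM8-22 challenge near maximal dose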
* marks the source's active call; other numbers are inactive results.

Screening O=C(Nc1ccc(Cl)c(Cl)c1)OCCNC(=O)c1cccc(Cl)c1 returned RGS4 act inactive, MrgX1 ag inactive, RGS4 inh inactive, MrgX1 allo act inactive and MrgX1 antag -5.3*.
For COCCN=c1scc(-c2cccs2)n1/N=C(\C)c1ccco1 the results were RGS4 act inactive, MrgX1 ag inactive, RGS4 inh inactive, MrgX1 allo act 15* and MrgX1 antag inactive.
`O=C(NC1(C(F)(F)F)C(=O)Nc2c1c(=O)[nH]c(=O)n2Cc1ccccc1)c1ccc(Cl)cc1` (centres undefined) gave RGS4 act inactive, MrgX1 ag inactive, RGS4 inh inactive, MrgX1 allo act inactive and MrgX1 antag inactive.
Screening Clc1ccccc1-c1nc(-c2ccncc2)no1 returned RGS4 act inactive, MrgX1 ag inactive, RGS4 inh inactive, MrgX1 allo act inactive and MrgX1 antag inactive.
Screening CCOC(=O)NC(=O)COC(=O)CNC(=O)c1ccc(OCC)c(OCC)c1 returned RGS4 act inactive, MrgX1 ag inactive, RGS4 inh inactive, MrgX1 allo act 8.9* and MrgX1 antag inactive.
`COc1ccc([N+](=O)[O-])cc1NC(=O)CSc1nc(C)c(C)c(C)n1` gave RGS4 act inactive, MrgX1 ag inactive, RGS4 inh inactive, MrgX1 allo act inactive and MrgX1 antag -4.5*.
For COc1cccc(NC(=O)C2CCCN2C(=O)Nc2ccccc2)c1 (centres undefined) the results were RGS4 act inactive, MrgX1 ag inactive, RGS4 inh inactive, MrgX1 allo act inactive and MrgX1 antag inactive.
CN(C(=O)CCc1nnc(CCCCc2ccccc2)o1)C1CC(C)(C)NC(C)(C)C1 was read as RGS4 act inactive, MrgX1 ag inactive, RGS4 inh inactive, MrgX1 allo act inactive and MrgX1 antag -5.8*.
Screening CCOC(=O)N1CCN(/C=C(\C#N)c2nc3ccccc3s2)CC1 returned RGS4 act inactive, MrgX1 ag inactive, RGS4 inh inactive, MrgX1 allo act inactive and MrgX1 antag -7.1*.
Screening CN(C)S(=O)(=O)c1cccc(C(=O)NCCCn2ccnc2)c1 returned RGS4 act inactive, MrgX1 ag inactive, RGS4 inh inactive, MrgX1 allo act inactive and MrgX1 antag inactive.
CC(=O)NCC(=O)N(c1c(C)n(C)n(-c2ccccc2)c1=O)C1(C(=O)NC2CCCC2)CCCCC1 was read as RGS4 act inactive, MrgX1 ag inactive, RGS4 inh inactive, MrgX1 allo act 15* and MrgX1 antag inactive.
Screening CCN(CC)c1ccc(/C=C(/C#N)c2nc3ccc(C)cc3[nH]2)c(OC(C)C)c1 returned RGS4 act inactive, MrgX1 ag 40*, RGS4 inh inactive, MrgX1 allo act inactive and MrgX1 antag inactive.
Screening O=C1S/C(=C/c2ccc(N3CCOCC3)o2)C(=O)N1Cc1ccc(F)cc1 returned RGS4 act inactive, MrgX1 ag 46*, RGS4 inh inactive, MrgX1 allo act inactive and MrgX1 antag inactive.
`Cc1cc(NC(=O)CSc2nc(CC(C)(C)C)nc3c2c(=O)n(C)c(=O)n3C)no1` gave RGS4 act inactive, MrgX1 ag inactive, RGS4 inh inactive, MrgX1 allo act inactive and MrgX1 antag inactive.
CC(C)CCNC(=O)CNC(=S)N(Cc1ccccc1)Cc1cccnc1 was read as RGS4 act inactive, MrgX1 ag inactive, RGS4 inh inactive, MrgX1 allo act inactive and MrgX1 antag inactive.
Brc1ccccc1OCCN1CCCC1 was read as RGS4 act inactive, MrgX1 ag inactive, RGS4 inh inactive, MrgX1 allo act inactive and MrgX1 antag inactive.
`CN(C)CC/C=C1/c2ccc(F)cc2Sc2ccc(Cl)cc21` gave RGS4 act -7.8*, MrgX1 ag inactive, RGS4 inh inactive, MrgX1 allo act inactive and MrgX1 antag inactive.
`COc1ccc(S(=O)(=O)NCC2CCCN(Cc3cn(C)nc3C)C2)cc1` (centres undefined) gave RGS4 act inactive, MrgX1 ag inactive, RGS4 inh inactive, MrgX1 allo act inactive and MrgX1 antag inactive.
For CC(=O)Oc1ccc2c(=O)c(/C=N/c3cc(=O)[nH]c(=S)[nH]3)coc2c1 the results were RGS4 act inactive, MrgX1 ag inactive, RGS4 inh inactive, MrgX1 allo act 14* and MrgX1 antag inactive.
Screening COc1ccccc1N1CCN(C2CCN(C3CCC(c4ccccc4)CC3)CC2)CC1 (centres undefined) returned RGS4 act inactive, MrgX1 ag inactive, RGS4 inh inactive, MrgX1 allo act 9.1* and MrgX1 antag inactive.
`Cc1cccc(NC(=O)c2n[nH]c([N+](=O)[O-])c2Br)c1C` gave RGS4 act inactive, MrgX1 ag inactive, RGS4 inh inactive, MrgX1 allo act 7.1* and MrgX1 antag inactive.
`Nc1cc(-c2ccccc2)nn1Cc1ccccc1` gave RGS4 act inactive, MrgX1 ag inactive, RGS4 inh inactive, MrgX1 allo act inactive and MrgX1 antag inactive.
Screening CCOc1ccc(C(=O)NNC2CC(=O)N(CCc3ccccc3)C2=O)cc1OC (centres undefined) returned RGS4 act inactive, MrgX1 ag inactive, RGS4 inh inactive, MrgX1 allo act inactive and MrgX1 antag -5.5*.
For CCCCCCCC[n+]1cccc2c3ccccc3ccc21 the results were RGS4 act -9.9*, MrgX1 ag inactive, RGS4 inh inactive, MrgX1 allo act inactive and MrgX1 antag inactive.
CC(C)C(NC(=O)c1ccc(C(C)(C)C)cc1)C(=O)NCC1(N(C)C)CCCCC1 (centres undefined) was read as RGS4 act inactive, MrgX1 ag inactive, RGS4 inh inactive, MrgX1 allo act inactive and MrgX1 antag inactive.
For CC(=O)c1ccc(OC(=O)Cc2cccc3ccccc23)cc1 the results were RGS4 act inactive, MrgX1 ag inactive, RGS4 inh inactive, MrgX1 allo act inactive and MrgX1 antag inactive.
For COc1ccc(-c2csc(NC(=O)COc3ccc(N(C)S(=O)(=O)c4ccc(C)cc4)cc3)n2)cc1 the results were RGS4 act inactive, MrgX1 ag inactive, RGS4 inh inactive, MrgX1 allo act inactive and MrgX1 antag inactive.
`CC(C)CNC(=O)C(=O)NCC1OCCCN1S(=O)(=O)c1ccc2c(c1)OCCO2` (centres undefined) gave RGS4 act inactive, MrgX1 ag inactive, RGS4 inh inactive, MrgX1 allo act inactive and MrgX1 antag inactive.
`COCCNC(=S)N1CCN(Cc2cccc(OC)c2)CC1` gave RGS4 act inactive, MrgX1 ag inactive, RGS4 inh inactive, MrgX1 allo act inactive and MrgX1 antag inactive.
`O=C(CCCn1cnc([N+](=O)[O-])n1)Nc1ccc(Cl)cc1Cl` gave RGS4 act inactive, MrgX1 ag inactive, RGS4 inh inactive, MrgX1 allo act inactive and MrgX1 antag -9.1*.
Screening O=C(O)c1ccc(NNC(=S)Nc2cc(C(F)(F)F)ccc2Cl)cc1 returned RGS4 act inactive, MrgX1 ag inactive, RGS4 inh inactive, MrgX1 allo act inactive and MrgX1 antag inactive.
